In test [1] the target is T1, hKOP receptor (Homo sapiens, UniProt P41145). Nature of the test: BRET-based arrestin3 recruitment assay, hKOP-RLuc8 with arrestin3-mVenus. The test is classed as cell-based. As to conditions: Potency for arrestin3 recruitment at hKOP receptor, 5 min after ligand. A digest of the protocol:
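HEK293T cells transfected with polyethylenimine (1:3) using 0.2 µg hKOP receptor with C-terminal RLuc8, 15 µg human arrestin3-mVenus and 4.8 µg empty vector (20 µg total), grown in DMEM/10% FBS. Assayed 48 h post-transfection: cells resuspended in PBS, ~200,000/well, 5 µM coelenterazine H, then ligand 5 min later.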

In test [2] the target is T2, MOP receptor (Homo sapiens, UniProt P35372). Nature of the test: BRET-based G protein. In kind it is cell-based.
Test [3] concerns the target T3, DOP receptor (Homo sapiens, UniProt P41143). Nature of the test: BRET-based G protein. The test is classed as cell-based. In general terms: BRET reads energy transfer from a luciferase to a nearby fluorophore.
The target in test [4] is T1, hKOP receptor. In kind it is binding.
Test [5] addresses T2, MOP receptor. Put plainly: Competitive inhibition of 3H-diprenorphine binding at the MOP receptor. As to conditions: 3H-diprenorphine 0.3 nM.
For test [6], the target named is T3, DOP receptor. Nature of the test: Competitive inhibition of 3H-diprenorphine binding at the DOP receptor. As to conditions: 3H-diprenorphine 0.3 nM.
Test [7] concerns the target T1, hKOP receptor. Nature of the test: BRET-based G protein. In kind it is cell-based. To be noted: relative to EKC.

Four molecules from paper PMC3702663 (Journal of chemical information and modeling, 2013) can be followed below.

Where two headings read alike, the source gives them in different places.

Regarding `O=C(CN1CCCC1C(=O)Nc1nccs1)Nc1cccc(F)c1` (racemic) [MCKK-17, 1-(2-(3-fluorophenylamino)-2-oxoethyl)-N-(thiazol-2-yl)pyrrolidine-2-carboxamide], the figures for the EC50 at hKOP receptor [1] and at DOP receptor [3] were 160 ± 38 µM and greater than 1000 µM, respectively. At MOP receptor [2], the “Agonistic activity at the MOP receptor, in words” value is reported as “Neither the racemic nor the MCKK-17 stereoisomers displayed significant activity”. Moreover, the “Inhibition of 3H-diprenorphine binding (primary testing)” value at hKOP receptor [4] (100 µM compound, 3H-diprenorphine 0.3 nM) was “partially but significantly inhibited”.
For the molecule `CC[C@]12CCN(CC3CC3)[C@H](C(=O)c3ccc(O)cc31)[C@@H]2C` [EKC, ethylketocyclazocine, reference compound], the Ki worked out at 0.17 ± 0.1 µM at MOP receptor [5] (Ki at the MOP receptor, reference ligand) and 0.25 ± 0.031 µM at DOP receptor [6] (Ki at the DOP receptor, reference ligand).
Regarding `O=C(CN1CCCC1C(=O)Nc1nccs1)Nc1cccc(F)c1` (centres unmarked) [MCKK-17R, 1-(2-(3-fluorophenylamino)-2-oxoethyl)-N-(thiazol-2-yl)pyrrolidine-2-carboxamide], the EC50 at hKOP receptor [1] and on DOP receptor [3] was greater than 1000 µM throughout. The “Agonistic activity at the MOP receptor, in words” value at MOP receptor [2] was “Neither the racemic nor the MCKK-17 stereoisomers displayed significant activity”. Besides, the “Agonistic activity at the DOP receptor, in words” value on DOP receptor [3] (BRET) is given as “most active enantiomer at the DOP receptor”. Further, the Ki came to 510 µM at MOP receptor [5] (Ki MOP, means ± S.E.M. (n=3)) and 290 µM at DOP receptor [6] (Ki DOP, means ± S.E.M. (n=3)).
On to `O=C(CN1CCCC1C(=O)Nc1nccs1)Nc1cccc(F)c1` (centres unmarked) [MCKK-17S, 1-(2-(3-fluorophenylamino)-2-oxoethyl)-N-(thiazol-2-yl)pyrrolidine-2-carboxamide], for which the EC50 on hKOP receptor [1] was 120 ± 47 µM; at DOP receptor [3] (read-out: Potency for G protein activation at the DOP receptor, BRET), greater than 1000 µM. In addition, the “Agonistic activity at the MOP receptor, in words” value at MOP receptor [2] is reported as “Neither the racemic nor the MCKK-17 stereoisomers displayed significant activity”. Moreover, on DOP receptor [3] (BRET), the “Agonistic activity at the DOP receptor, in words” value was “did not significantly activate the DOP receptor”. The inhibitory constant (Ki) on MOP receptor [5] (Ki MOP, means ± S.E.M. (n=3)) was greater than 10000 µM; on DOP receptor [6] (Ki DOP, means ± S.E.M. (n=3)), greater than 10000 µM; on hKOP receptor [4] it was 120 µM. In addition, the “Agonistic activity (GαoB activation) at hKOP receptor, in words” value on hKOP receptor [7] is given as “full agonism relative to EKC”.

What is called Ki is a measure of affinity in units of concentration, obtained from inhibition or displacement. A higher Ki goes with weaker binding.
